Results collected from several papers.
Compare with care: the assays were run in different laboratories.
Target: MAP kinase-activated protein kinase 2 (MAPKAPK2, Homo sapiens, UniProt P49137)

With `CN1CC(Oc2cnc(C#N)cc2-c2ccn3nc(NC(=O)C4CC4)cc3c2)C1` the inhibition was -21% (enzyme activity, inhibitor; 1 µM).
The inhibition of `CCN(CC)CCNC(=O)c1c(C)[nH]c(/C=C2\C(=O)Nc3ccc(F)cc32)c1C` is reported as 7% (enzyme activity, inhibitor; 0.3 µM).
`O=C1CCc2cc(Nc3cc(OC4CCOCC4)c([N+](=O)[O-])cc3Cl)ccc2N1` gave a remaining binding of 99% (cell-free assay, competition with immobilised ligand; 1 µM).
`COc1cc2ncnc(Nc3ccc(Oc4ccccc4)c(C)c3C)c2cc1OC` gave an inhibition of -17% (enzyme activity, inhibitor; 1 µM).
With `c1ccc(N2CCN(Cc3nc4ccccc4[nH]3)CC2)nc1` the remaining binding was 100% (binding, competition with immobilised ligand; 1 µM).
With `O=C(CSc1nc2nccnc2c(=O)n1CCc1ccccc1)Nc1nccs1` the inhibition was 6% (enzyme activity, inhibitor; 10 µM).
For `FC(F)(F)Oc1cccc(-c2cnc3ccc(-c4ccncc4)nn23)c1`, the activity vs control was 93% (enzyme activity, inhibitor, radiometric; 1 µM).
`CNC(=O)c1cc(Oc2ccc(NC(=O)Nc3ccc(Cl)c(C(F)(F)F)c3)cc2)ccn1` gave an inhibition of 6% (enzyme activity, inhibitor; 10 µM).
For `N#CCCc1ccc2c(c1)-c1[nH]c3ccc([N+](=O)[O-])cc3c1CC(=O)N2`, the remaining signal was 83.4% (cell-free assay; 0.5 µM).
For `Cc1ncc([N+](=O)[O-])n1C(=NO)c1ccccc1C(F)(F)F`, the inhibition was 21.4% (enzyme activity, inhibitor; 10 µM).
`Nc1cnc(N2CCc3cc(S(=O)(=O)Nc4c(F)cc(Cl)cc4F)cc(N4CCCC4=O)c32)nc1` has a remaining binding of 100% (cell-free assay, competition with immobilised ligand; 1 µM).
The inhibition of `Cc1ccc(Nc2nccc(N(C)c3ccc4c(C)n(C)nc4c3)n2)cc1S(N)(=O)=O` is reported as 4% (enzyme activity, inhibitor; 0.3 µM).
With `CC(C)(C)c1nc2c(s1)c1nc(N)ncc1c1ccc(NS(=O)(=O)c3c(F)cccc3F)c(F)c12` the remaining activity was 69% (enzyme activity, inhibitor, radiometric; 1 µM).
The remaining signal of `Clc1ccc(Nc2nnc(Cc3ccncc3)c3ccccc23)cc1` is reported as 98.8% (cell-free assay; 0.5 µM).
`CCOc1cc(-c2nncn2C)ccc1Nc1ncc2cc(C)nc(NCC(C)(C)C)c2n1` gave an inhibition of 24% (enzyme activity, inhibitor, FRET; 1 µM).
`CC(C)(O)[C@H]1CC[C@H](Nc2ccc3ncc(-c4cccc(C(F)(F)F)c4)n3n2)CC1` has a remaining activity of 105% (enzyme activity, inhibitor; 1 µM).
For `Nc1nc(NC2CCCCC2)sc1C(=O)c1ccccc1`, the remaining activity was 96% (enzyme activity, inhibitor; 10 µM).
The remaining binding of `CCS(=O)(=O)c1cc2cc(C[C@](O)(CC(C)(C)c3ccc(F)cc3C(N)=O)C(F)(F)F)[nH]c2cn1` is reported as 100% (cell-free assay, competition with immobilised ligand; 1 µM).
The remaining activity of `Cn1c(=O)n(-c2ccc(C(C)(C)C#N)cc2)c2c3cc(-c4cnc5ccccc5c4)ccc3ncc21` is reported as 99% (enzyme activity, inhibitor; 10 µM).
The remaining binding of `Cn1cc(Cl)c2c(Oc3c(F)cc(Nc4cc(Cl)nc(N)n4)cc3F)ccnc21` is reported as 100% (cell-free assay, competition with immobilised ligand; 0.1 µM).
For `CC/C(=N\NC(=O)NCc1cccc(O)c1)c1ccc(O)c(C)c1O`, the inhibition was -0.7% (enzyme activity, inhibitor; 0.1 µM).
The remaining activity of `O=C(Nc1cnn(-c2csc(C(=O)NC3COC3)c2)c1)Nc1ccccc1Cl` is reported as 97.1% (enzyme activity, inhibitor; 5 µM).
With `CN(C)C1CCN(CC#Cc2nn(C3CCCC3)c3nc(NCc4ccccc4)ncc23)C1` (stereo not drawn) the inhibition was 0% (enzyme activity, inhibitor, FRET; 10 µM).
With `O=C1NC(=O)c2cc(Nc3ccc(F)cc3)c(Nc3ccc(F)cc3)cc21` the remaining signal was 95.7% (cell-free assay; 0.5 µM).
`Cc1noc([C@H]2C[C@@H](c3ccc(C(F)(F)F)cc3)CN(C(=O)N3CCS(=O)(=O)C3)C2)n1` gave a remaining binding of 97% (cell-free assay, competition with immobilised ligand; 1 µM).
`Nc1ncnc2occ(-c3ccc(NC(=O)Nc4cc(C(F)(F)F)ccc4F)cc3)c12` has a remaining signal of 86% (cell-free assay, inhibitor; 20 µM).
The inhibition of `CSc1nc(C)c(-c2ccnc(Nc3ccc(N4CCOCC4)cc3)c2)[nH]1` is reported as -1.9% (enzyme activity, inhibitor; 10 µM).
`CN(C)C(=O)Cn1cc(-c2nc([C@@](C)(c3ccc(-c4cnc(N)nc4)cc3)C3CC3)no2)cn1` gave a remaining binding of 92% (cell-free assay, competition with immobilised ligand; 1 µM).
`COc1cc(Nc2cnc(C#N)c(O[C@H](C)CN(C)C)n2)ncc1-c1cnn(C)c1` gave a remaining activity of 104% (enzyme activity, inhibitor, radiometric; 10 µM).
The remaining binding of `CCC(=N\O)/C(C)=C/c1ccc(F)cc1` is reported as 69% (cell-free assay, competition with immobilised ligand; 1 µM).
With `CC(C)(C)C(=O)c1sc(NC2CCCCC2)nc1N` the remaining activity was 102% (enzyme activity, inhibitor; 10 µM).
`Cc1sc(C(=O)NC2COC2)cc1-n1cc(NC(=O)Nc2c(F)cccc2Cl)cn1` has a remaining activity of 93.6% (enzyme activity, inhibitor; 10 µM).
With `CCN(CC)c1ccc(C2=NNC(=O)CC2C)cc1[N+](=O)[O-]` (stereo not drawn) the remaining activity was 86% (enzyme activity, inhibitor; 10 µM).
